# Source: the EternaBench riboswitch data
# Tested on: MS2 coat protein
# Experiment: apparent Kd, MS2 coat protein; higher = weaker binding; RNA-MaP array
# Procedure, shortened: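 In Tris-HCl pH 7.5 buffer with KCl, MgCl2, BSA, DTT, tRNA and Tween20, with or without input ligand, fluorescently labeled MS2 coat protein at 1.5 nM to 3 μM was incubated at room temperature with designed RNAs. The RNAs had been transcribed on an Illumina sequencing chip from sequenced DNA templates, and incubation ran 0.8–1.5 h at the lowest to 10–20 min at the highest concentrations. Apparent Kd is the median of binding-curve fits for individual clusters. Designs measured on fewer than 10 clusters were excluded.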
# [1] = designed as: OFF switch for flavin mononucleotide, no ligand
# [2] = ligand present: flavin mononucleotide, designed as: OFF switch for flavin mononucleotide
# [3] = designed as: ON switch for flavin mononucleotide, no ligand
# [4] = ligand present: flavin mononucleotide, designed as: ON switch for flavin mononucleotide
# [5] = designed as: ON switch for theophylline, no ligand
# [6] = ligand present: theophylline, designed as: ON switch for theophylline
Sequence,apparent Kd [1] [nM],apparent Kd [2] [nM],apparent Kd [3] [nM],apparent Kd [4] [nM],other results
AAACAUGAGGAUCACCCAUGUCGUCCAAUGUAGGCCUAUUGCGAGGAUAUCAUGUCCCAACUACGUGAGAAGGCGCGACUACCA,15.2,12.5,,,
AAAGAUAACAAAGGAUAUGGAAGAAAUUAUAGGCCAGAAGGAUGGAAAUUGACAAUCGUGACAUGAGGAUCACCCAUGUAAGAA,,,15.9,13.2,
AACAUGAGGAUCACCCAUGUUCUGCAAUAAAGUGUAUCAUAUAAGGAUAUCAGACUAAUACGAACUGAGAAGGUAUUCCUACAC,,,5.3,4.39,
AAGAGACAUGAGGAUCACCCAUGUGUUGAUACCAGAAACACAAAGUUCCCUUGGCAGCAAAUCUGAGCGAAACGAUCUAGAGCGC,,,,,apparent Kd [5]: 48.4 nM; apparent Kd [6]: 74.5 nM
AAGAGCAGAGGAUAUACAUAGGCAUCAGUUGAAGCAGCUGAACAUGAGGAUCACCCAUGUAGAAGGCUGACAAA,5.43,7.29,,,
AAGGGCGCAGUAGGAUAUCAAUGUUUGACGGCGUGAGAAGGACUGCCCUAUUUUCAGACAUGAGGAUCACCCAUGUGCGUAAGA,,,9.4,6.41,
AAUACAUGAGGAUCACCCAUGUUGACAUCAUGAGCCAACCUUAGAAGGACUUUAAUGACGCUCGAGUAGGAUAUAAGGCAAGUU,,,13.7,12,
AAUUCAAGGGUUAGGAUAUUCAAUAUAAAAUACUAGAAGAAGGAACAUGAGGAUCACCCAUGUUAUAGUGAUCU,27.1,32.1,,,
ACAAAAUAGCUAGGAUAUCGUACGAAUUGACAUUUUUAGCAAACAUGAGGAUCACCCAUGUCCUACGAGAAGGAGCUUAUGAAG,14.3,7.55,,,
ACACAUGAGGAUCACCCAUGUCGACGUUAGGCUCGUCGCGGCAGAAGGUGUGGCAUGGACACCCACAAGGAUAUGCAUGGGACU,,,174,119,
ACCAGGUCAGGAUAUAGUUGGCAUUUGGCUGUGCCUCACUACUAGAAGGGACAUGAGGAUCACCCAUGUUGGGC,28.6,50.5,,,
ACGAAGUGAGGAUAUACAUGAGGAUCACCCAUGUGCCCAGGGUGUGAUUGUAAAGAACGUAGAAGGCACAAUAG,594,132,,,
ACUAAUCAGCAACAUGAGGAUCACCCAUGUGGGCCGUCCGGCAGAAGGCCUACGCACUUAGACUAGGAGGAUAUGCAAGCAACU,15.7,18.4,,,
ACUCGACAUGAGGAUCACCCAUGUCAGGAUAUCUGAGUGUGGCCUCCUACUAAACUAUAGAGAAGGGACAAUGG,10.3,11,,,
ACUCGGGGUUGAGGAUAUUCGACUCGAUCUCCACAUGAGGAUCACCCAUGUCAGGACUGACCGGUGAAGAAGGCAACCGUACAU,,,16.2,5.67,
ACUGUCUUUGAUGAUAUGUAUGGGUCAUUGCGAGGACCGGUACGGCCGCCACUCGGUCCGCCACAUGAGGAUCACCCAUGUCUAU,,,,,"apparent Kd (designed as: OFF switch for tryptophan, no ligand): 94.5 nM; apparent Kd (ligand present: tryptophan, designed as: OFF switch for tryptophan): 195 nM"
AGAAAACAUGAGGAUCACCCAUGUAAGGAUAUACAAACUCCAGAAAUAAAAGGAUUAAGAAGAAGGUACAUAAA,10.9,9.2,,,
AGACAUGAGGAUCACCCAUGUCUCGGGAUGCGUAGCUUGCACAGAAGGCAUGACCGCAACGGUGAUGAGGAUAUGUCGUACCAA,,,25.9,8.87,
AGAGUGAGAGGAUAUUUUGGCGUAGACAUGAGGAUCACCCAUGUGUCGUGGGCACUGCUGAAAGAAGGCUCAGCUC,29.3,25.3,,,
AGCUCGGCAGGAUAUACAUGAGGAUCACCCAUGUUUGCAGGCGCGCCGGUAGACUUUUGUAGAAGGGCCGUAUA,44.8,113,,,
AGGAAGACGAUGGAUACCAGACAACCAGGGAACAUGAGGAUCACCCAUGUGAUUGAAAGGGUCCCUUGGCAGCCAGAAGCCGUUG,,,,,apparent Kd [5]: 88.3 nM; apparent Kd [6]: 119 nM
AGGGACAUGAGGAUCACCCAUGUUGAAACUCGAGGACCGGUACGGCCGCCACUCGUAUAAUCGAUGUCCAUUUGGGAUUCCGGCU,,,,,"apparent Kd (designed as: ON switch for tryptophan, no ligand): 25.3 nM; apparent Kd (ligand present: tryptophan, designed as: ON switch for tryptophan): 24.2 nM"
AGUCCCAGGGAGAAGGACAUGAUCACAUGAGGAUCACCCAUGUGAGCCAUUUUAUGUAGGGACGUGUAGGAUAUCCGGACAUGG,6.27,6.11,,,
AGUCGUUAACGGCGCAACACAUGAGGAUCACCCAUGUGCUAUGAGGAUAUCCGGGUGUACAAGCCGGAGAAGGCAUCGUUCUUU,,,10.6,9.55,
AGUUGACCAAGAGGAUAUGCCCUGUCUUUAUGUACAUGCAGAACAUGAGGAUCACCCAUGUGACGGCAGAAGGCUUAGCCGGUG,6.77,7.12,,,
AGUUGUGGAAAGAAGGCGUGACGAGGUAAAUAUCCAACAUGAGGAUCACCCAUGUUUCUUGCCUACGAGGAUAUUUGUGCUAUC,,,14,12.2,
